Assay results of several laboratories.
Each line is one published result; the experiments were not run side by side.
Matrix: plasma

Cn1cc(-c2ccc(S(=O)(=O)[C@@H]3C[C@@H](C(=O)NC4(C#N)CC4)N(C(=O)C4(C(F)(F)F)CC4)C3)c(C(F)(F)F)c2)cn1  half-life (human; oral, 30 mg, single dose, fasted, healthy volunteers): 10.2 h
CS(=O)(=O)CCC#N  half-life (human; oral, 1000 mg, multiple doses, once daily): 24.7 h
COc1cc(C(=O)NC2CCN(C)CC2)c(F)cc1Nc1ncc(C(F)(F)F)c(Oc2cccc3c2C(=O)N(C)C3)n1  half-life (human; oral, 300 mg, multiple doses, once daily, patients): 21.6 h
C[C@@H](Nc1cc(F)cc(F)c1)c1cc(C(=O)N(C)C)cc2c(=O)cc(N3CCOCC3)oc12  half-life (human; oral, 120 mg, patients): 4.62 h
C#C[C@]1(COP(=O)(O)OP(=O)(O)OP(=O)(O)O)O[C@@H](n2cnc3c(N)nc(F)nc32)C[C@@H]1O  half-life (human; oral, 400 mg, single dose): 143 h
CCNCCCNC/C=C\CNCCCNCC  half-life (human; intravenous, 150 mg, patients, infusion): 0.2 h
NS(=O)(=O)NCCNc1nonc1C(=NO)Nc1ccc(F)c(Br)c1  half-life (human; oral, 600 mg, multiple doses, twice daily, steady state, patients): 3.3 h
CO[C@H]1/C=C\C=C(/C)C(=O)NC2=CC(=O)C(NCCN(C)C)=C(C[C@@H](C)C[C@H](OC)[C@H](O)[C@@H](C)/C=C(\C)[C@@H]1OC(N)=O)C2=O  half-life (human; intravenous, patients, infusion): 22.3 h
CO[C@H]1CC[C@H](N2C(=O)CNc3ncc(-c4ccc(C(C)(C)O)nc4)nc32)CC1  half-life (human; oral, 60 mg, patients): 5.64 h
CC(C)(O)c1ccccc1-c1ccc2[nH]c(/C=C/c3ccc(C(F)(F)F)cc3)nc2c1  half-life (male human; oral, 15 mg, single dose, fasted, healthy volunteers): 59.3 h
CO[C@@H]1[C@H](OC(=O)N2CC(CCN3CCOCC3)C2)CC[C@]2(CO2)[C@H]1[C@@]1(C)O[C@@H]1CC=C(C)C  half-life (human; subcutaneous, 0.6 mg, single dose, healthy volunteers): 0.56 h
COc1ccc([C@@H]2CN(C(=O)[C@@H](O)CO)C[C@@]2(C)[C@@H](C)O)cc1OC1CN(c2ccc(C)cn2)C1  half-life (human; oral, 5 mg, single dose, healthy volunteers): 11.9 h
CC(C)(Sc1ccncc1-c1ccc(C#N)c2ccccc12)C(=O)O  half-life (male human; oral, 20 mg, single dose, fasted, healthy volunteers): 10.9 h
COCCOc1cnc2ccn([C@H](C)c3nnc4c(F)cc(-c5cnn(C)c5)cn34)c(=O)c2c1  half-life (human; oral, 200 mg, multiple doses, once daily, patients): 8.3 h
CC(C)n1cc(C#N)c2cc(-n3cc(C(=O)O)cn3)ccc21  half-life (male human; oral, 600 mg, single dose, fasted, healthy volunteers): 11.9 h
O=C(Nc1c(Cl)cncc1Cl)c1ccc(OC(F)F)c(OCC2CC2)c1  half-life (human; oral, 0.25 mg, single dose): 20.9 h
c1cnc2ccc(Nc3nc(NC4CC4)c4nc[nH]c4n3)cc2c1  half-life (human; oral, 800 mg/m², patients): 6 h
